In ChEMBL document CHEMBL1138187, “2-(2-Thienyl)-5,6-dihydroxy-4-carboxypyrimidines as inhibitors of the hepatitis C virus NS5B polymerase: discovery, SAR, modeling, and mutagenesis” (J Med Chem, 2006):

Experiments:
[1] = biological target: T1, RNA-directed RNA polymerase (Hepacivirus hominis, UniProt O39930); experiment: Inhibitory activity against HCV 1b BK NS5B deltaC21 RNA polymerase; parameters: species or system Hepatitis C virus subtype 1b
Outline: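 HCV 1b-BK NS5B∆C21 (residues 1-570), expressed in E. coli BL21(DE3) and purified; polymerase activity measured on a homopolymeric template RNA; IC50 read-out.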

[2] = biological target: T1, RNA-directed RNA polymerase; experiment: Inhibitory activity against HCV 1b BK NS5B deltaC55 RNA polymerase involving manganese chelation; parameters: species or system Hepatitis C virus subtype 1b
Outline: (§1)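 HCV 1b-BK NS5B∆C55 (residues 1-536) from E. coli BL21(DE3), assayed on a homopolymeric template RNA with either Mg or Mn as the divalent metal ion. IC50 taken under each metal.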

[3] = biological target: T1, RNA-directed RNA polymerase; experiment: Inhibitory activity against HCV 1b BK NS5B deltaC55 RNA polymerase involving magnesium chelation; parameters: species or system Hepatitis C virus subtype 1b; outline: as §1
[4] = Dissociation constant, pKa of the compound; type: physicochemical
[5] = biological target: T1, RNA-directed RNA polymerase; experiment: Inhibitory activity against HCV 1b BK NS5B deltaC55 RNA polymerase; parameters: species or system Hepatitis C virus subtype 1b
Outline: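 Purified HCV 1b-BK NS5B∆C55 (residues 1-536) expressed in E. coli BL21(DE3). Polymerase activity read on a homopolymeric template RNA at pH 7.4. IC50 is the average of at least three independent determinations; standard deviations within 30% of the average.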

[6] = biological target: T1, RNA-directed RNA polymerase; experiment: Inhibitory activity against HCV 3a BK NS5B deltaC21 RNA polymerase
[7] = Lipophilicity as measured by LogD at pH 7.4; type: physicochemical; conditions: buffer
[8] = biological target: Hepatitis C virus; experiment: Inhibition of subgenomic HCV RNA replication in Huh-7 cells (replicon assay)
[9] = biological target: T1, RNA-directed RNA polymerase; experiment: Inhibitory activity against HCV 1b BK NS5B RNA polymerase; parameters: species or system Hepatitis C virus subtype 1b
Outline: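 Purified HCV 1b-BK NS5B∆C55 (residues 1-536), expressed in E. coli BL21(DE3), assayed with a homopolymeric template RNA at pH 7.4 with Mg as metal ion; IC50 taken as the average of at least three independent determinations.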

[10] = biological target: T1, RNA-directed RNA polymerase; experiment: Inhibitory activity against HCV 2a BK NS5B deltaC21 RNA polymerase; parameters: species or system Hepatitis C virus subtype 2a
[11] = biological target: RNA-directed RNA polymerase (Hepacivirus hominis, UniProt O39930, DELTAC55/R158K); experiment: Inhibitory activity against HCV 1b BK NS5B deltaC55-R158K mutant RNA polymerase; parameters: species or system Hepatitis C virus subtype 1b
Outline: (§2)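 HCV 1b-BK NS5B∆C55 (residues 1-536) carrying R158M or R158K, expressed in E. coli BL21(DE3) and purified. Polymerase run on a homopolymeric template RNA with UTP as substrate; IC50 and UTP Km measured in duplicate.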

[12] = biological target: RNA-directed RNA polymerase (Hepacivirus hominis, UniProt O39930, DELTAC55/R158M); experiment: Inhibitory activity against HCV 1b BK NS5B deltaC55-R158M mutant RNA polymerase; parameters: species or system Hepatitis C virus subtype 1b; outline: as §2
[13] = organism: Homo sapiens; experiment: Percent of unbound ligand in human plasma; type: ADME, organism-based

T1 sequence (O39930 whole entry, the tested form may be a part): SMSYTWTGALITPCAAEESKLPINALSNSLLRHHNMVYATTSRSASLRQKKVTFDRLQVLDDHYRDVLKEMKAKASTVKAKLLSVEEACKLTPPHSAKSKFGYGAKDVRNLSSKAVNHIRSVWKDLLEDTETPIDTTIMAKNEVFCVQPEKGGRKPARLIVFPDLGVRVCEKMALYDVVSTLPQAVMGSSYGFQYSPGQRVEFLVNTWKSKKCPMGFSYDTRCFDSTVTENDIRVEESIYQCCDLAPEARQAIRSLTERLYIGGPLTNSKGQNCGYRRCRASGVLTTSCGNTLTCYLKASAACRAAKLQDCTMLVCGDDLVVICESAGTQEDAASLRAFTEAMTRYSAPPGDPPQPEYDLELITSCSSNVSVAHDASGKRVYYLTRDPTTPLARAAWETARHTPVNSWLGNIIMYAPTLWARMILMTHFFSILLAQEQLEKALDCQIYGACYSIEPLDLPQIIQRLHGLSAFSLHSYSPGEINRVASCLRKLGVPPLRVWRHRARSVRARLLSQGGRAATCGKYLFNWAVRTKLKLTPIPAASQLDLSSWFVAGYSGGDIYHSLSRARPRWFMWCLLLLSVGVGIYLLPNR

| Compound | IC50 [5] [nM] | EC50 [8] [nM] | other results |
| --- | --- | --- | --- |
| O=C(NCc1ccccc1Cl)Nc1ccsc1-c1nc(O)c(O)c(C(=O)O)n1 | 150 | 9300 | IC50 [1]: 45 nM; IC50 [2]: 36 nM; IC50 [3]: 150 nM; pKa [4]: 6.6; IC50 [6]: 48 nM; logD [7]: 0.37; IC50 [9]: 130 nM; IC50 [10]: 44 nM |
| O=C(O)c1nc(-c2cccs2)nc(O)c1O |  |  | IC50 [11]: 92000 nM; IC50 [2]: 240 nM; IC50 [12]: 9300 nM; pKa [4]: 7.7; logD [7]: -1.95 |
| O=C(NCc1csc2ccccc12)Nc1ccsc1-c1nc(O)c(O)c(C(=O)O)n1 | 220 | 30000 |  |
| O=C(NCc1ccccc1)Nc1ccsc1-c1nc(O)c(O)c(C(=O)O)n1 | 230 |  |  |
| O=C(Cc1ccccc1Cl)Nc1ccsc1-c1nc(O)c(O)c(C(=O)O)n1 | 210 | 53300 |  |
| O=C(CCc1ccccc1)Nc1ccsc1-c1nc(O)c(O)c(C(=O)O)n1 | 580 | > 50000 |  |
| O=C(Cc1c[nH]c2ccccc12)Nc1ccsc1-c1nc(O)c(O)c(C(=O)O)n1 | 200 | > 50000 |  |
| O=C(O)c1nc(-c2cc3ccccc3s2)nc(O)c1O | 11600 |  |  |
| O=C(O)c1nc(C2CCCCC2)nc(O)c1O | > 50000 |  | IC50 [2]: > 25000 nM; IC50 [3]: > 50000 nM; pKa [4]: 8.7 |
| Nc1ccsc1-c1nc(C(=O)O)c(O)c(=O)[nH]1 | 1900 |  |  |
| O=C(Nc1ccsc1-c1nc(O)c(O)c(C(=O)O)n1)OCc1ccccc1 | 290 |  |  |
| CCCCc1nc(C(=O)O)c(O)c(=O)[nH]1 | > 50000 |  |  |
| O=C(Cc1csc2ccccc12)Nc1ccsc1-c1nc(C(=O)O)c(O)c(=O)[nH]1 | 230 | > 50000 |  |
| O=C(O)c1nc(Cc2ccccc2)nc(O)c1O | > 50000 |  |  |
| O=C(O)c1nc(-c2ccco2)nc(O)c1O | 2900 |  | IC50 [2]: 240 nM; IC50 [3]: 2900 nM; pKa [4]: 7.4 |
| O=C(O)c1nc(-c2sccc2[N+](=O)[O-])n(Cc2ccccc2)c(=O)c1O | 79300 |  |  |
| O=C(Cc1c(-c2ccccc2)[nH]c2ccccc12)Nc1ccsc1-c1nc(C(=O)O)c(O)c(=O)[nH]1 | 280 | > 50000 |  |
| O=C(O)c1nc(-c2cnccn2)nc(O)c1O | 5300 |  |  |
| O=C(Nc1ccsc1-c1nc(O)c(O)c(C(=O)O)n1)OCc1c(Cl)cccc1Cl | 190 | 18600 |  |
| O=C(O)c1nc(-c2ccc([N+](=O)[O-])s2)[nH]c(=O)c1O | 16000 |  |  |

| Compound | IC50 [5] [nM] | EC50 [8] [nM] | other results |
| --- | --- | --- | --- |
| O=C(Nc1csc(-c2nc(C(=O)O)c(O)c(=O)[nH]2)c1)c1cccs1 | 13800 |  |  |
| O=C(O)c1nc(-c2cc([N+](=O)[O-])cs2)nc(O)c1O | 9400 |  |  |
| C=CCn1c(-c2sccc2[N+](=O)[O-])nc(C(=O)O)c(O)c1=O | 69300 |  |  |
| O=C(Nc1ccsc1-c1nc(O)c(O)c(C(=O)O)n1)OCc1ccccc1Cl | 140 | 31500 | IC50 [11]: 900 nM; IC50 [12]: 340 nM |
| O=C(Nc1ccsc1-c1nc(C(=O)O)c(O)c(=O)[nH]1)c1ccccc1 | 800 | > 50000 |  |
| Cc1cccc(Cl)c1CNC(=O)Nc1ccsc1-c1nc(O)c(O)c(C(=O)O)n1 | 90 | 13600 | Fu [13]: 0.2%; logD [7]: 0.6 |
| Cn1c(-c2cccs2)nc(C(=O)O)c(O)c1=O | 4200 |  | IC50 [2]: 460 nM; pKa [4]: 9.1 |
| O=C(Nc1ccsc1-c1nc(C(=O)O)c(O)c(=O)[nH]1)OCc1cccc2ccccc12 | 140 | 13600 |  |
| Cc1ccsc1-c1nc(O)c(O)c(C(=O)O)n1 | 5600 |  |  |
| O=C(NCCc1ccccc1)Nc1ccsc1-c1nc(O)c(O)c(C(=O)O)n1 | 620 | > 50000 |  |
| O=C(Nc1ccsc1-c1nc(C(=O)O)c(O)c(=O)[nH]1)OCCc1ccccc1 | 460 | > 50000 | logD [7]: -0.43 |
| O=C(Cc1ccccc1)Nc1ccsc1-c1nc(O)c(O)c(C(=O)O)n1 | 380 |  |  |
| O=C(Nc1ccccc1)Nc1ccsc1-c1nc(O)c(O)c(C(=O)O)n1 | 580 | > 50000 |  |
| O=C(O)c1nc(-c2sccc2[N+](=O)[O-])nc(O)c1O | 680 |  | IC50 [2]: 65 nM; IC50 [3]: 680 nM; pKa [4]: 6.9 |
| O=C(O)c1nc(-c2nccs2)nc(O)c1O | 760 |  | IC50 [11]: 16000 nM; IC50 [2]: 210 nM; IC50 [3]: 760 nM; IC50 [12]: 2770 nM; pKa [4]: 6.9; logD [7]: -2.12 |
| CS(=O)(=O)c1nc(C(=O)O)c(O)c(=O)[nH]1 | 2400 |  |  |
| Cn1c(-c2sccc2[N+](=O)[O-])nc(C(=O)O)c(O)c1=O | 8700 |  |  |
| Cc1ccc(-c2nc(O)c(O)c(C(=O)O)n2)s1 | 48600 |  |  |
| O=C(O)c1nc(-c2ccccc2)nc(O)c1O |  |  | pKa [4]: 8.6 |
| O=C(O)c1nc(-c2sccc2NS(=O)(=O)c2ccc3ccccc3c2)[nH]c(=O)c1O | 1420 |  |  |
